In ChEMBL document CHEMBL3877308, “Design, synthesis and in vitro biological evaluation of oligopeptides targeting E. coli type I signal peptidase (LepB)” (Bioorg Med Chem, 2017):
Values after ≈ are worked out from the molar mass of the structure shown.

What was measured:
Signal peptidase I = Signal peptidase I (Escherichia coli K-12, UniProt P00803); assay: Inhibition of full length Escherichia coli His6-tagged LepB expressed in Escherichia coli C43(DE3) using dabcyl-VEVGGTATAGAFSRPGLE-(EDANS) as substrate preincubated for 10 mins followed by substrate addition measured for 2 hrs by FRET assay
Method in brief: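 Enzyme extracted from the membrane fraction with 1% reduced Triton X-100 and purified by metal-chelation chromatography in 0.5% detergent. Enzyme (final ~50 nM) was pre-incubated with compound for 10 min at 22 °C. The linear rise in EDANS donor fluorescence (dabcyl acceptor) was then followed at 22 °C for 2 h. IC50 came from non-linear regression of sigmoidal rate-versus-concentration curves.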

[1] = target: Signal peptidase I (Escherichia coli K-12) (UniProt P00803); assay: Inhibition of full length Escherichia coli His6-tagged LepB expressed in Escherichia coli C43(DE3) assessed as residual activity at 2.5 uM using dabcyl-VEVGGTATAGAFSRPGLE-(EDANS) as substrate preincubated for 10 mins followed by substrate addition measured for 2 hrs by FRET assay relative to control
Method in brief: (§1)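 Enzyme came from the membrane fraction, extracted with 1% reduced Triton X-100 and purified by metal-chelation chromatography in 0.5% detergent. FRET pair was dabcyl acceptor and EDANS donor. EcLepB (final about 50 nM) was pre-incubated with compound 10 min at 22 °C. Reaction was then run with 8 µM substrate, following the linear fluorescence increase at 22 °C for 2 h.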

[2] = target: Signal peptidase I (Escherichia coli K-12) (UniProt P00803); assay: Inhibition of full length Escherichia coli His6-tagged LepB expressed in Escherichia coli C43(DE3) assessed as residual activity at 5 uM using dabcyl-VEVGGTATAGAFSRPGLE-(EDANS) as substrate preincubated for 10 mins followed by substrate addition measured for 2 hrs by FRET assay relative to control; method in brief: as §1
[3] = target: Signal peptidase I (Escherichia coli K-12) (UniProt P00803); assay: Inhibition of full length Escherichia coli His6-tagged LepB expressed in Escherichia coli C43(DE3) at 100 uM using dabcyl-VEVGGTATAGAFSRPGLE-(EDANS) as substrate preincubated for 10 mins followed by substrate addition measured for 2 hrs by FRET assay relative to control; method in brief: as §1
[4] = target: Signal peptidase I (Escherichia coli K-12) (UniProt P00803); assay: (§2) Inhibition of full length Escherichia coli His6-tagged LepB expressed in Escherichia coli C43(DE3) assessed as residual activity at 10 uM using dabcyl-VEVGGTATAGAFSRPGLE-(EDANS) as substrate preincubated for 10 mins followed by substrate addition measured for 2 hrs by FRET assay relative to control; method in brief: as §1
[5] = target: Signal peptidase I (Escherichia coli K-12) (UniProt P00803); assay: as §2, with “at 0.002” for “at 10”; method in brief: as §1
[6] = target: Signal peptidase I (Escherichia coli K-12) (UniProt P00803); assay: as §2, with “at 1.25” for “at 10”; method in brief: as §1
[7] = target: Signal peptidase I (Escherichia coli K-12) (UniProt P00803); assay: as §2, with “at 0.625” for “at 10”; method in brief: as §1
[8] = target: Signal peptidase I (Escherichia coli K-12) (UniProt P00803); assay: as §2, with “at 0.156” for “at 10”; method in brief: as §1
[9] = target: Signal peptidase I (Escherichia coli K-12) (UniProt P00803); assay: as §2, with “at 0.02” for “at 10”; method in brief: as §1
[10] = target: Signal peptidase I (Escherichia coli K-12) (UniProt P00803); assay: as §2, with “at 0.01” for “at 10”; method in brief: as §1
[11] = target: Signal peptidase I (Escherichia coli K-12) (UniProt P00803); assay: as §2, with “at 0.001” for “at 10”; method in brief: as §1
[12] = target: Signal peptidase I (Escherichia coli K-12) (UniProt P00803); assay: as §2, with “at 0.0005” for “at 10”; method in brief: as §1
Escherichia coli [13] = assay: Antibacterial activity against wild type Escherichia coli ATCC 25922 after 16 to 20 hrs by broth microdilution assay; type: functional
Method in brief: (§3)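 MIC by broth microdilution in cation-adjusted Mueller-Hinton II medium, following EUCAST and CLSI guidelines; panel of Gram-negative strains plus S. aureus ATCC 29213.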

Escherichia coli [14] = assay: Antibacterial activity against Escherichia coli CH3130 harboring tolC deletion mutant after 16 to 20 hrs by broth microdilution assay; type: functional
Method in brief: (§4)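 Broth microdilution MIC in cation-adjusted Mueller-Hinton II medium, following EUCAST and CLSI guidelines; tested on a panel of Gram-negative strains plus S. aureus ATCC 29213 (wild-type).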

Escherichia coli [15] = assay: Antibacterial activity against Escherichia coli D22 harboring lpxC mutant after 16 to 20 hrs by broth microdilution assay; type: functional; method in brief: as §4
Pseudomonas aeruginosa [16] = assay: Antibacterial activity against wild type Pseudomonas aeruginosa PAO1 after 16 to 20 hrs by broth microdilution assay; type: functional; method in brief: as §3
Pseudomonas aeruginosa [17] = assay: Antibacterial activity against wild type Pseudomonas aeruginosa PAO750 harboring efflux defective mutant after 16 to 20 hrs by broth microdilution assay; type: functional; method in brief: as §4
Klebsiella pneumoniae = assay: Antibacterial activity against wild type Klebsiella pneumoniae […] after 16 to 20 hrs by broth microdilution assay; type: functional; method in brief: as §3
Staphylococcus aureus = assay: Antibacterial activity against wild type Staphylococcus aureus ATCC 29213 after 16 to 20 hrs by broth microdilution assay; type: functional; method in brief: as §3
Acinetobacter baumannii = assay: Antibacterial activity against wild type Acinetobacter baumannii ATCC 19606 after 16 to 20 hrs by broth microdilution assay; type: functional; method in brief: as §3
[18] = Cytotoxicity against human HepG2 cells assessed as reduction in cell viability after 72 hrs by fluorescein diacetate dye based fluorometric microculture assay; type: toxicity
Method in brief: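 FMCA on HepG2 cells read at 72 h. Survival index (%) is fluorescence in test wells as percent of control cultures, with blank values subtracted. IC50 was obtained by non-linear regression of log concentration-effect curves.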

[19] = Hemolytic activity against human RBC at 100 uM after 45 mins by spectrophotometric method relative to control; type: ADME, cell-based, Erythrocyte; details: red blood cells (RBC), read-out: Activity
Method in brief: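 Hemolysis was tested using red blood cells from heparinized human blood.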

[20] = target: Signal peptidase I (Escherichia coli K-12) (UniProt P00803); assay: as §2, with “at 0.005” for “at 10”; method in brief: as §1
[21] = target: Signal peptidase I (Escherichia coli K-12) (UniProt P00803); assay: as §2, with “at 0.313” for “at 10”; method in brief: as §1
[22] = target: Signal peptidase I (Escherichia coli K-12) (UniProt P00803); assay: as §2, with “at 0.078” for “at 10”; method in brief: as §1
[23] = target: Signal peptidase I (Escherichia coli K-12) (UniProt P00803); assay: as §2, with “at 0.039” for “at 10”; method in brief: as §1

Sequence of Signal peptidase I (Escherichia coli K-12) (P00803 whole entry): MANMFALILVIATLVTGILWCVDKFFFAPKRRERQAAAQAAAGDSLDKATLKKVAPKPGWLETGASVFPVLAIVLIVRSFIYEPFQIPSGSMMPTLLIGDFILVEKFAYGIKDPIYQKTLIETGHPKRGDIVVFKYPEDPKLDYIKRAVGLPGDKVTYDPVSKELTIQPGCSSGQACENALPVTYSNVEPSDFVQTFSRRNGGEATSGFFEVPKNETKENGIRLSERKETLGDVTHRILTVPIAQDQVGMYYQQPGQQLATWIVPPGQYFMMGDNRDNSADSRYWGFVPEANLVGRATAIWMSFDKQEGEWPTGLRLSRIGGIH
Sequence of Signal peptidase I (P00803 whole entry): as above

For CCCCCCc1ccc(-c2ccc(C(=O)N3CC(CN)C[C@H]3C(=O)N[C@H](C(=O)N[C@@H](C)C(=O)N[C@@H](CC(N)=O)C(=O)N[C@@H](C)B3O[C@@H]4C[C@@H]5C[C@@H](C5(C)C)[C@]4(C)O3)[C@H](C)O)cc2)cc1 (stereo not given in full), the IC50 (Signal peptidase I) was 18 nM, the Activity [1] was 0.353% and the Activity [2] was 4.04%. For the same compound, the inhibition [3] was > 50%, the Activity [4] was 3.93% and the Activity [5] was 88.8%. For the same compound, the Activity [6] was 0.881%, the Activity [7] was 5.53% and the Activity [8] was 6.31%. For the same compound, the Activity [9] was 37.6%, the Activity [10] was 81.6% and the Activity [11] was 89.7%. It also gave an Activity [12] of 99.3%, an MIC (Escherichia coli [13]) of 32 µg/mL (≈ 35.6 µM) and an MIC (Escherichia coli [14]) of 4 µg/mL (≈ 4.44 µM). It also gave an MIC (Escherichia coli [15]) of 1 µg/mL (≈ 1.11 µM), an MIC (Pseudomonas aeruginosa [16]) of 64 µg/mL (≈ 71.1 µM) and an MIC (Pseudomonas aeruginosa [17]) of 8 µg/mL (≈ 8.89 µM). It also gave an MIC (Klebsiella pneumoniae) of 16 µg/mL (≈ 17.8 µM), an MIC (Staphylococcus aureus) of 0.5 µg/mL (≈ 0.556 µM) and an MIC (Acinetobacter baumannii) of 32 µg/mL (≈ 35.6 µM). The IC50 at 72 h [18] was 18600 nM and the hemolysis at 0.75 h, 100 µM [19] was 5.7%.

In the case of CC(=O)N[C@@H](C)C(=O)N[C@@H](CC(N)=O)C(=O)N[C@@H](C)C(=O)C(=O)NCc1cccc2ccccc12, the inhibition [3] is reported as 26.6%.

CCCCCCCCCC(=O)N1CCC[C@H]1C(=O)N[C@H](C(=O)N[C@@H](C)C(=O)N[C@@H](CC(N)=O)C(=O)N[C@@H](C)C(=O)O)[C@H](C)O gave an inhibition [3] of 38%.

In the case of CCCCCCCCCC(=O)N1CCC[C@H]1C(=O)N[C@H](C(=O)N[C@@H](C)C(=O)N[C@@H](CC(N)=O)C(=O)N[C@@H](C)C(=O)C(=O)NCc1cccc2ccccc12)[C@H](C)O, the inhibition [3] is reported as 14.4%.

In the case of CC(=O)N1CCC[C@H]1C(=O)N[C@H](C(=O)N[C@@H](C)C(=O)N[C@@H](CC(N)=O)C(=O)N[C@@H](C)B1O[C@@H]2C[C@@H]3C[C@@H](C3(C)C)[C@]2(C)O1)C(C)O (single isomer, unassigned), the inhibition [3] is reported as 26%.

For CC(=O)N[C@@H](C)C(=O)N[C@@H](CC(N)=O)C(=O)N[C@@H](C)C(=O)C(=O)NC(C)(C)C, the inhibition [3] was 13.3%.

In the case of CCCCCCc1ccc(-c2ccc(C(=O)N3CCC[C@H]3C(=O)N[C@H](C(=O)N[C@@H](C)C(=O)N[C@@H](CC(N)=O)C(=O)N[C@@H](C)B3O[C@@H]4C[C@@H]5C[C@@H](C5(C)C)[C@]4(C)O3)[C@H](C)O)cc2)cc1, the IC50 (Signal peptidase I) is reported as 12 nM, the Activity [1] is reported as 7.64% and the Activity [2] is reported as 11.2%. The inhibition [3] was > 50%, the Activity [5] was 92.8% and the Activity [20] was 82.2%. The Activity [6] was 11.4%, the Activity [7] was 16% and the Activity [21] was 17.4%. It also gave an Activity [8] of 16.9%, an Activity [22] of 11.5% and an Activity [23] of 16.8%. It also gave an Activity [9] of 51.2%, an Activity [10] of 57% and an Activity [11] of 94.4%. The Activity [12] was 100%, the MIC (Escherichia coli [13]) was > 64 µg/mL and the MIC (Escherichia coli [14]) was 64 µg/mL (≈ 73.5 µM). The MIC (Escherichia coli [15]) was 16 µg/mL (≈ 18.4 µM), the MIC (Pseudomonas aeruginosa [16]) was > 64 µg/mL and the MIC (Pseudomonas aeruginosa [17]) was > 64 µg/mL. The MIC (Klebsiella pneumoniae) was > 64 µg/mL, the MIC (Staphylococcus aureus) was 4 µg/mL (≈ 4.59 µM) and the MIC (Acinetobacter baumannii) was > 64 µg/mL. It also gave an IC50 at 72 h [18] of 4700 nM and a hemolysis at 0.75 h, 100 µM [19] of 1.1%.

CC(=O)N1CCC[C@H]1C(=O)N[C@H](C(=O)N[C@@H](C)C(=O)N[C@@H](CC(N)=O)C(=O)N[C@@H](C)C(=O)C(=O)NC(C)(C)C)[C@H](C)O showed an inhibition [3] of 22.5%.
